Assay outcomes: PubChem BioAssay, The Scripps Research Institute Molecular Screening Center
NPY-Y1 PAM-ag: potentiators or agonists of human neuropeptide Y receptor Y1; AID 1304; NPY-Y1 expressing cells, potentiator/agonist activation; P25929; activation, % at 3.6 µM; actives 0.37% (n = 220,000); in the data active = activation above about 33%, passing the limit was not always enough;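 also: cells stimulated with NPY at EC10 then isoproterenol at EC100; 0% = low agonist plus stimulus and 100% = saturating agonist plus stimulus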
Target sequence (P25929 whole entry, looked up): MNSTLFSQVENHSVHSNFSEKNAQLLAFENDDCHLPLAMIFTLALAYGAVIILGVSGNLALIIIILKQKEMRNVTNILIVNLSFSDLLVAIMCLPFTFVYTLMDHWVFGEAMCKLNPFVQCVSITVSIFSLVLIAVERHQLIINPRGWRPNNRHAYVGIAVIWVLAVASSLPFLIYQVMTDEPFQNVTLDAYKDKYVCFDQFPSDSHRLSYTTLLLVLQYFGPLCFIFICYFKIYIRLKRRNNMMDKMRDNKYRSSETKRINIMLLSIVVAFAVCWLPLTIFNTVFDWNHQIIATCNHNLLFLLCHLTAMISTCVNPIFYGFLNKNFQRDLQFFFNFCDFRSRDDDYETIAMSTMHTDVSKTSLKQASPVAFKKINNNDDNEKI
NPY-Y2 PAM-ag: potentiators or agonists of human neuropeptide Y receptor Y2; activation, % at 3.6 µM; P49146; actives 0.45% (n = 220,000); cells expressing NPY-Y2, potentiator/agonist read-out; AID 1359; in the data active = activation above about 27%;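 also: cells stimulated with NPY near EC25 plus isoproterenol at EC100; 0% = vehicle plus submaximal agonist and 100% = vehicle plus saturating agonist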
NPY-Y2 antag: NPY-Y2 (human) receptor antagonism; inhibition, % at 2.7 µM; actives 0.99% (n = 140,000); P49146; NPY-Y2 expressing cells, antagonist mode; in the data active = inhibition above about 17%;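 also: 0% = vehicle with agonist challenge and 100% = reference antagonist with challenge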
NPY Y1 blocker: NPY-Y1 (human) receptor antagonism | inhibition, % at 3.6 µM | HEK293-CNG Y1 cells, membrane potential fluorescence; NPY at EC95, then isoproterenol | actives 1% (n = 200,000) | AID 1040;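 active = inhibition above the campaign mean inhibition of all tested compounds plus 3 SD, cut at about 20% in these data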;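 also: 0% = DMSO wells given NPY plus isoproterenol and 100% = isoproterenol alone without NPY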
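Material: HEK293 cells with Y1 receptor plus CNG channel; times: compound incubation 1 h at room temperature, readout 45 min post-stimulation; signal: fluorescence, membrane potential probe; read-out basis: fluorescence ratio normalized to % inhibition between controls; benchmarks: full-block control isoproterenol-only wells, zero-block control NPY plus isoproterenol wells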
NPY-Y1 antag ct: human NPY-Y1 antagonism in NPY-Y2 counter-screen; actives 19% (n = 710); inhibition, % at 3.6 µM; shares compounds with NPY-Y2 antag; cell-based NPY-Y1 antagonism counterscreen; in the data active = inhibition above about 20%;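 also: cells challenged with NPY then isoproterenol with cAMP sensed through a CNG channel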
NPY-Y2 ant conf: confirmation of human neuropeptide Y receptor Y2 antagonists | shares compounds with NPY-Y2 antag | HEK293 NPY-Y2 CNG channel, membrane potential fluorescence | inhibition, % at 2.8 µM | actives 32% (n = 710) | AID 1257;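 active = mean inhibition of triplicate wells above the hit cutoff set in the primary screen, cut at about 17% in these data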;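 also: 0% = DMSO with NPY challenge and 100% = BIIE0246 high control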
An asterisk follows results filed as active. Most compounds without a hit are left out; they make up all but 1.8% or so of the library.

What do the screens show for `CCOC(=O)c1cc(-c2ccccc2)sc1NC(=O)CC`?
NPY-Y1 PAM-ag: -28.0; NPY-Y2 PAM-ag: -5.4; NPY-Y2 antag: 21.5*; NPY Y1 blocker: 1.0; NPY-Y1 antag ct: 0.6; NPY-Y2 ant conf: 0.4

How did c1ccc(-c2oc3ncnc(NCCCN4CCOCC4)c3c2-c2ccccc2)cc1 do in these assays?
NPY-Y1 PAM-ag: 8.1; NPY-Y2 PAM-ag: -8.5; NPY-Y2 antag: 17.6*; NPY Y1 blocker: 10.6; NPY-Y1 antag ct: 16.6; NPY-Y2 ant conf: 16.8

Results for Nc1nc(CN2CCC(Cc3ccccc3)CC2)nc(Nc2ccccc2)n1 ?
NPY-Y1 PAM-ag: -46.0; NPY-Y2 PAM-ag: -7.3; NPY-Y2 antag: 19.0*; NPY Y1 blocker: 12.9; NPY-Y1 antag ct: 16.0; NPY-Y2 ant conf: 14.6

Results for Cc1cccc(NC(=O)C(c2cccc([N+](=O)[O-])c2)N2CCCCC2)c1 (stereo not given) ?
NPY-Y1 PAM-ag: -11.7; NPY-Y2 PAM-ag: -9.9; NPY-Y2 antag: 17.4*; NPY Y1 blocker: 15.0; NPY-Y1 antag ct: 16.2; NPY-Y2 ant conf: 6.2

How did CC(C)c1ccc(-c2nnn(Cc3nc4ccccc4s3)n2)cc1 do in these assays?
NPY-Y1 PAM-ag: -60.5; NPY-Y2 PAM-ag: -24.3; NPY-Y2 antag: 22.9*; NPY Y1 blocker: 16.4; NPY-Y1 antag ct: 16.0; NPY-Y2 ant conf: 23.3*

What do the screens show for `CCCOC(=O)COC(=O)c1ccccc1NC(=O)c1ccccc1`?
NPY-Y1 PAM-ag: -70.5; NPY-Y2 PAM-ag: -11.5; NPY-Y2 antag: 23.2*; NPY Y1 blocker: 15.3; NPY-Y1 antag ct: 16.1; NPY-Y2 ant conf: 8.8

How did CN1CCc2c(n(CC(O)CN(CCO)CCO)c3ccccc23)C1=O (stereo not given) do in these assays?
NPY-Y1 PAM-ag: -12.1; NPY-Y2 PAM-ag: -3.9; NPY Y1 blocker: 1.9

How did CCOC(=O)c1cc2c(=O)n3ccccc3nc2n(CCCOC)c1=NC(C)=O do in these assays?
NPY-Y1 PAM-ag: 3.5; NPY-Y2 PAM-ag: 7.8; NPY-Y2 antag: 20.8*; NPY Y1 blocker: -1.1; NPY-Y1 antag ct: 1.2; NPY-Y2 ant conf: 3.3

Results for Cc1ccc(-c2cc(C(=O)NCc3ccc4c(c3)OCO4)no2)cc1 ?
NPY-Y1 PAM-ag: -40.9; NPY-Y2 PAM-ag: -12.3; NPY-Y2 antag: 17.6*; NPY Y1 blocker: 17.4; NPY-Y1 antag ct: 14.2; NPY-Y2 ant conf: 10.4

How did Cc1cccc(-n2ccnc2SCC(=O)N2CCCc3ccccc32)c1C do in these assays?
NPY-Y1 PAM-ag: -87.7; NPY-Y2 PAM-ag: -23.5; NPY-Y2 antag: 21.0*; NPY Y1 blocker: 17.8; NPY-Y1 antag ct: 15.9; NPY-Y2 ant conf: 47.0*

What do the screens show for `Cc1ccc(/C=C/c2nnc(-c3cccc(C)c3)o2)cc1`?
NPY-Y1 PAM-ag: -8.6; NPY-Y2 PAM-ag: 3.0; NPY-Y2 antag: 3.9; NPY Y1 blocker: 8.8

Results for C=CCNc1nc(N2CCCC2)nc2ccccc12 ?
NPY-Y1 PAM-ag: -32.6; NPY-Y2 PAM-ag: 3.7; NPY-Y2 antag: 19.9*; NPY Y1 blocker: 10.6; NPY-Y1 antag ct: 19.5; NPY-Y2 ant conf: 18.6*

What do the screens show for `Cc1cccc(COCC(CC(C)C)N2CCN(C(=O)c3ccc(C(F)(F)F)cc3)CCC2=O)c1` (stereo not given)?
NPY-Y1 PAM-ag: -22.6; NPY-Y2 PAM-ag: -4.2; NPY-Y2 antag: 13.7; NPY Y1 blocker: 13.0

Results for Cc1cc(C)nc(NC(=O)c2ccc(C)c([N+](=O)[O-])c2)n1 ?
NPY-Y1 PAM-ag: 4.4; NPY-Y2 PAM-ag: -8.8; NPY-Y2 antag: 0.7; NPY Y1 blocker: 7.5

What do the screens show for `Clc1ccc(OCc2cc(-c3ccccc3)no2)cc1Cl`?
NPY-Y1 PAM-ag: -29.8; NPY-Y2 PAM-ag: -33.1; NPY-Y2 antag: 22.9*; NPY Y1 blocker: 8.1; NPY-Y1 antag ct: 39.3*; NPY-Y2 ant conf: 38.5*

Results for Cc1ccc(CSc2ncnc3ccccc23)cc1 ?
NPY-Y1 PAM-ag: -15.1; NPY-Y2 PAM-ag: -7.0; NPY Y1 blocker: 17.0

Results for COc1ccccc1C/C(N)=N/OC(=O)COc1ccccc1C ?
NPY-Y1 PAM-ag: -31.9; NPY-Y2 PAM-ag: -19.3; NPY-Y2 antag: 28.5*; NPY Y1 blocker: 2.5; NPY-Y1 antag ct: 5.6; NPY-Y2 ant conf: 4.4

Results for CCC(C)(C)n1nnnc1C(c1ccncc1)N1CCC(C)CC1 (stereo not given) ?
NPY-Y1 PAM-ag: -12.8; NPY-Y2 PAM-ag: -4.7; NPY-Y2 antag: 5.8; NPY Y1 blocker: 11.5

What do the screens show for `O=C(C1CCCN1C(=O)c1cccs1)N1CCc2ccccc21` (stereo not given)?
NPY-Y1 PAM-ag: -7.3; NPY-Y2 PAM-ag: -4.4; NPY-Y2 antag: 4.9; NPY Y1 blocker: 1.1

What do the screens show for `COC(=O)CNC(c1ccccc1)c1cc(Br)ccc1NS(=O)(=O)c1ccc(C)cc1` (stereo not given)?
NPY-Y1 PAM-ag: 6.5; NPY-Y2 PAM-ag: 16.6; NPY-Y2 antag: 3.9; NPY Y1 blocker: 10.5
